Experiments:
[1] = target: Phosphoglycerate mutase 1 (Homo sapiens, UniProt P18669); experiment: Inhibition of human recombinant PGAM1 by measuring decrease in OD by enzyme based assay
How it was run: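 C-terminal His6-tagged PGAM1, Ni-NTA purified, 4.6 nM, preincubated with inhibitor in DMSO; coupled enolase/pyruvate kinase M2/LDH system in 100 mM Tris-HCl, 100 mM KCl, 5 mM MgCl2, 1 mM ADP, 0.2 mM NADH, 4 mM 3PG; NADH loss read at 340 nm. Counter-screen without PGAM1 using 4 mM 2PG. Mean ± s.d., n=3.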

[2] = test system: NCI-H1299; experiment: Antiproliferative activity against human H1299 cells assessed as reduction in cell viability measured after 72 hrs by MTT assay; type: functional, cell-based; conditions: NCI-H1299, 72 h
How it was run: (§1)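 Cells grown in RPMI-1640 (H1299, PC9) or F-12K (A549) with 10% FBS and penicillin/streptomycin; 2000 H1299 or A549 or 1000 PC9 cells per well, attached 24 h, exposed to inhibitor 72 h; MTT 0.5 mg/mL for 4 h, absorbance at 570 nm; mean ± s.d., n=3.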

[3] = test system: A549; experiment: Antiproliferative activity against human A549 cells assessed as reduction in cell viability measured after 72 hrs by MTT assay; type: functional, cell-based; conditions: A549, 72 h; how it was run: as §1
[4] = test system: PC-9; experiment: Antiproliferative activity against human PC-9 cells assessed as reduction in cell viability measured after 72 hrs by MTT assay; type: functional, cell-based; conditions: PC-9, 72 h; how it was run: as §1

Chain of Phosphoglycerate mutase 1 (P18669 whole entry): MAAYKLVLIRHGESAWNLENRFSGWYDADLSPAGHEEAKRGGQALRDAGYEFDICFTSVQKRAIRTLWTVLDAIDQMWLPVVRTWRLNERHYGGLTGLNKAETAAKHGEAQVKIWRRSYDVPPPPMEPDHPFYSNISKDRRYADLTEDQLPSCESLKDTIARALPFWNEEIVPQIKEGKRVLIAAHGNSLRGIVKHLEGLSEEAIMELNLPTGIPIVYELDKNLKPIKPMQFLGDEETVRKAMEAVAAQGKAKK

## CS(=O)(=O)Nc1cc2c(c(O)c1O)C(=O)c1ccccc1C2=O
[1]
  IC50: 5.37 µM
[2]
  IC50: 28.5 µM

## CN1CCN(c2ccc(S(=O)(=O)Nc3cc4c(c(O)c3O)C(=O)c3ccccc3C4=O)cc2)CC1
[1]
  IC50: > 10 µM

## COc1cccc(S(=O)(=O)Nc2cc3c(c(O)c2O)C(=O)c2ccccc2C3=O)c1
[1]
  IC50: 0.48 µM
[2]
  IC50: 27.3 µM

## O=C1c2ccccc2C(=O)c2c1cc(NS(=O)(=O)c1ccc(C3CCCCC3)cc1)c(O)c2O
[3]
  IC50: 11.2 µM
[1]
  IC50: 0.097 µM
[2]
  IC50: 4.6 µM
[4]
  IC50: 11.5 µM

## O=C1c2ccccc2C(=O)c2c1cc(NS(=O)(=O)C1CCCCC1)c(O)c2O
[1]
  IC50: 1.75 µM
[2]
  IC50: 21.8 µM

## O=C1c2ccccc2C(=O)c2c1cc(NS(=O)(=O)c1cccc3ccccc13)c(O)c2O
[3]
  IC50: 50.5 µM
[1]
  IC50: 1.29 µM
[2]
  IC50: 7.7 µM
[4]
  IC50: 18.1 µM

## Cc1ccc(S(=O)(=O)Nc2cc3c(c(O)c2O)C(=O)c2ccccc2C3=O)cc1
[3]
  IC50: 25.4 µM
[1]
  IC50: 0.36 µM
[2]
  IC50: 7.7 µM
[4]
  IC50: 15.7 µM

## O=C1c2ccccc2C(=O)c2c1cc(NS(=O)(=O)N1CCOCC1)c(O)c2O
[1]
  IC50: > 10 µM

## CC(C)(C)c1ccc(S(=O)(=O)Nc2cc3c(c(O)c2O)C(=O)c2ccccc2C3=O)cc1
[3]
  IC50: 8.1 µM
[1]
  IC50: 0.49 µM
[2]
  IC50: 10.2 µM
[4]
  IC50: 9.5 µM

## CCCCS(=O)(=O)Nc1cc2c(c(O)c1O)C(=O)c1ccccc1C2=O
[1]
  IC50: 2.05 µM
[2]
  IC50: 38.8 µM

## O=C1c2ccccc2C(=O)c2c1cc(NS(=O)(=O)c1cccs1)c(O)c2O
[1]
  IC50: 0.84 µM
[2]
  IC50: 25.8 µM

## CC1CC(C)CN(c2ccc(S(=O)(=O)Nc3cc4c(c(O)c3O)C(=O)c3ccccc3C4=O)cc2)C1 (stereo unspecified)
[3]
  IC50: 9.2 µM
[1]
  IC50: 2.6 µM
[2]
  IC50: 10.3 µM
[4]
  IC50: 11.6 µM

## O=C1c2ccccc2C(=O)c2c1cc(NS(=O)(=O)c1ccc(Cl)c(C(F)(F)F)c1)c(O)c2O
[3]
  IC50: 21.6 µM
[1]
  IC50: 0.55 µM
[2]
  IC50: 13 µM
[4]
  IC50: 17.5 µM
